MITF act – activators of MITF-driven TRPM1 promoter reporter, primary screen, cell-based, SK-MEL-5, luciferase, single point. SK-MEL-5 TRPM1-promoter luciferase, 24 h; % of positive control, neutral wells = 0. activation, % at 12.5 µM. 300,000 tested, 0.75% active. AID 588334, 2011;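 active = mean activation of at least 80% with every replicate also reaching 80%; inconclusive = mean reaches 80% but some replicate falls short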;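 also: 0% = neutral control wells and 100% = parthenolide positive control wells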
esBAF inh – Bmi1 luciferase reporter increase in mESCs, primary screen, esBAF inhibitor project, mouse ES cells, Bmi1 luciferase knock-in, single point | 24 h; 100% = twice the neutral-well signal | reporter increase, % at 12.5 µM | 350,000 tested, 2% active | AID 602393, 2012; in the data active = activation above about 40%; inconclusive = no clear call, values can overlap the other calls;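 also: 0% = median of the plate's neutral control wells and 100% = double that signal; a rise in the Bmi1 reporter signal indicates esBAF inhibition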
NSD2 HMT inh – NSD2 histone methyltransferase inhibitors, primary screen, biochemical, AlphaScreen, single concentration, set 2 | Histone-lysine N-methyltransferase NSD2 (Homo sapiens), O96028 | NSD2 peptide methylation, 120 min | inhibition, % at 12.5 µM | 310,000 tested, 0.54% active | AID 743445, 2014; in the data active = inhibition above about 50%
CASP6 VEID inh – human caspase-6 inhibitors, primary screen, biochemical, VEID-R110 fluorescence, single point, set 2 | purified caspase-6, Z-VEID-R110 cleavage fluorescence | 350,000 tested, 0.53% active | inhibition, % at 12.5 µM | AID 686996, 2013 | P55212;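 active = mean inhibition across replicates at least about 35%, with every replicate also reaching that limit, limit read from the data; inconclusive = only one of the two criteria met; inactive = neither criterion met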;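 also: 0% = median of neutral control wells and 100% = no fluorescence left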
Target sequence (P55212 24-179 limits assumed): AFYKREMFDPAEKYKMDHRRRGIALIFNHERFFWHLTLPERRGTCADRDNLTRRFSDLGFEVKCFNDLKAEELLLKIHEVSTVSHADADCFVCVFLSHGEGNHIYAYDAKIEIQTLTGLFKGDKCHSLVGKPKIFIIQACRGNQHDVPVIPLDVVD
Target sequence (P55212 194-293 limits assumed): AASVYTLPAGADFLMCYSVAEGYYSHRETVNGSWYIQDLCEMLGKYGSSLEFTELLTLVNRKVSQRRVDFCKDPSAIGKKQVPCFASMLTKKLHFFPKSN
Xi reactivation – activators of inactive X chromosome reactivation, primary screen, imaging, XiGFP fibroblasts, GFP high-content imaging, set 2; XiGFP mouse fibroblasts, % GFP-positive cells imaging, 3 d; cells co-treated with 5-aza-dC sensitizer; scaled so ellipticine positive control = 100%; activation, % at 7.58 µM; 360,000 tested, 0.055% active;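 active = mean normalized replicate activation at least 10% and every replicate at or above 10%; inconclusive = only one of the two criteria met; inactive = mean below 10% and not all replicates reach 10%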;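 also: 0% = median of on-plate neutral control wells and 100% = ellipticine 6 µM median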
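Material: SV40-immortalized XiGFP fibroblast cells, line 68-5-11 | Buffer or medium: DMEM containing 5-aza-dC | Dosing: One concentration, pinned | Times: 3 d treatment, 15 min room-temperature fixation | Controls: Ellipticine 6 µM positive control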
Wnt act – Wnt/beta-catenin pathway activators, primary screen, cell-based, plate reader, single point; activation, % at 9.35 µM; 300,000 tested, 1.2% active; Wnt/beta-catenin reporter cell assay, activator; in the data active = activation above about 30%, passing the limit was not always enough; inconclusive = no clear call, values can overlap the other calls;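 also: 0% = neutral control wells and 100% = positive control wells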
Active calls of the source: *; u = inconclusive; x = not tested or not shown. Hits are enriched below; roughly 3% of the tested compounds scored in any of these assays.

SMILES	MITF act	esBAF inh	NSD2 HMT inh	CASP6 VEID inh	Xi reactivation	Wnt act
O=C(c1ccc2c(=O)n3c(nc2c1)CCCCC3)N1CCCCC1	-3	3	0	-2	0	4
Cc1nn(-c2ccccc2)c(N)c1Sc1ccc([N+](=O)[O-])cc1	9	x	6	x	0	x
COc1ccc(C(=S)Nc2ccc(C)cc2)cc1	109*	x	1	x	x	x
COc1ccc(NS(=O)(=O)c2cn(C)c(=O)n(C)c2=O)cc1	-8	1	-1	2	0	42*
COc1cc(/C=C2\SC(=S)N(CC(=O)O)C2=O)ccc1OS(=O)(=O)c1ccc(C)cc1	-5	3	3	41*	0	-3
Cc1cc(NC(=O)Nc2ccc(C)c(C)c2)no1	61	x	-1	2	0	32*
C[C@H]1CN([C@@H](C)CO)S(=O)(=O)c2ccc(/C=C/c3ccccc3)cc2O[C@H]1CN(C)C	x	-7	x	-1	0	x
O=C(Cc1cccc2ccccc12)NN1C(=O)CSC1=S	-2	x	4	-2	0	-4
Cc1ccsc1C(=O)OCC(=O)Nc1nnc(-c2ccccc2)o1	3	1	-2	-2	0	0
O=C1c2ccccc2C(=O)c2c1cccc2N1CCCC1	25	x	43	5	0	-7
Cc1cc(C)c2c(N)c(C(=O)NN)sc2n1	17	x	13	0	0	4
Cc1ccc(NC(=O)CN2CCCC2)cc1	-10	4	6	-1	0	6
NC(=O)c1sc2nc(-c3ccccc3)ccc2c1N	27	77*	-1	0	0	2
O=C(Nc1ccc2c(c1)oc1ccccc12)C1CC1	x	59*	-1	x	x	0
CCOc1ccc(/C(O)=C2/C(=O)C(=O)N(CCCn3ccnc3)C2c2cccs2)cc1Cl (stereo not drawn)	x	56*	3	x	x	18
O=C(Nc1nc2cc3c(cc2s1)OCCO3)c1cccs1	-15	-57	-2	2	0	32*
O=C(c1ccc2c(c1)OCO2)N1CC(=O)N2[C@H](C1)[C@H](c1ccc(C#CC3CCCC3)cc1)[C@@H]2CO	x	x	x	x	0	x
COC(=O)C(N)Cc1ccc(O)c(O)c1 (stereo not drawn)	-4	-5	-1	x	x	x
c1ccc2c(c1)NC1(CCCC1)n1c-2nc2ccccc21	u	75*	-1	-3	x	15
CCN1CCC2(CCN(C(=O)c3cc(COc4cc(C)ccc4C)on3)C2)C1 (stereo not drawn)	-4	5	6	-27	0	2
Cc1ccc(-c2nnc(Cc3ccc([N+](=O)[O-])cc3)o2)cc1	94*	-5	-2	0	0	u
CC(=O)N(C)C[C@@H]1Oc2ncc(-c3cncnc3)cc2C(=O)N([C@@H](C)CO)C[C@H]1C	x	-3	x	-1	0	x
COc1ccc(Nc2nc(-c3cccs3)cs2)c(OC)c1	x	53*	0	x	x	x
O=C(C[C@H]1C[C@H]2c3cc(NC(=O)c4ccc5c(c4)OCO5)ccc3O[C@H]2[C@H](CO)O1)NC1CCCC1	x	14	x	0	0	x
CCN(C)c1cc2c(c3c1ccn3C)C1CCC2C1 (stereo not drawn)	x	5	x	2	0	-2
Cc1ccc2[nH]c(=O)c(-c3nc4ccccn4c3NCc3ccco3)cc2c1	14	29	2	x	x	55*
Cn1c(C(=O)N2CCc3ccccc3C2)cc2oc3ccccc3c21	61	55*	x	x	x	3
